Data on nine compounds can be found in ChEMBL document CHEMBL2380254, “Optimization of tocotrienols as antiproliferative and antimigratory leads” (Eur J Med Chem, 2013).

What all share (assay type): functional
One assay concerns UO-31. The assay can be described thus: Growth inhibition of human UO31 cells assessed as cell growth at 10 uM after 48 hrs by sulforhodamine B assay. The conditions noted are these: UO-31, 48 h, read-out: Activity. The method, boiled down:
(§1)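 Single-dose NCI-60 test at 10 µM. Cells were grown in RPMI 1640 with 5% FBS and 2 mM L-glutamine, preincubated 24 h, with T0 plates TCA-fixed. Exposure was 48 h at 37 °C, 5% CO2. Cells were fixed with cold TCA (final 10%, 4 °C, 60 min), stained with SRB and read at 515 nm. Percent growth was taken relative to T0 and untreated control; negative values denote cell kill.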

The next assay concerns CAKI-1. The assay can be described thus: Growth inhibition of human CAKI-1 cells assessed as cell growth at 10 uM after 48 hrs by sulforhodamine B assay. Conditions: CAKI-1, 48 h, read-out: Activity. An outline of the steps: (§2)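 NCI-60 single-dose screen at 10 µM: cells in RPMI 1640 with 5% FBS, preincubated 24 h, then exposed 48 h at 37 °C. TCA fixation (16% final for suspension cells), SRB staining, absorbance 515 nm. Percent growth relative to time-zero and untreated control plates; negative values indicate cell kill.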

The next assay has as its system 786-0. The assay can be described thus: Growth inhibition of human 786-0 cells assessed as cell growth at 10 uM after 48 hrs by sulforhodamine B assay. The conditions noted are these: 786-0, 48 h, read-out: Activity. An outline of the steps: as §2
Another assay concerns OVCAR-4. The assay can be described thus: Growth inhibition of human OVCAR4 cells assessed as cell growth at 10 uM after 48 hrs by sulforhodamine B assay. Conditions: OVCAR-4, 48 h, read-out: Activity. An outline of the steps: (§3)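 Single-dose NCI-60 screen: adherent cells in RPMI 1640 with 5% FBS were exposed to 10 µM for 48 h at 37 °C after a 24 h preincubation. They were fixed in situ with cold TCA (10% final), stained with 0.4% SRB in 1% acetic acid, solubilized in 10 mM Tris base, and read at 515 nm. Percent growth was taken relative to time-zero and control plates.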

In a further assay the test system is OVCAR-3. The assay can be described thus: Growth inhibition of human OVCAR3 cells assessed as cell growth at 10 uM after 48 hrs by sulforhodamine B assay. Conditions: OVCAR-3, 48 h, read-out: Activity. An outline of the steps: as §3
The subject of a further assay is IGROV-1. The assay can be described thus: Growth inhibition of human IGROV1 cells assessed as cell growth at 10 uM after 48 hrs by sulforhodamine B assay. Conditions: IGROV-1, 48 h, read-out: Activity. An outline of the steps: as §2
Background: Sulforhodamine B stains cellular protein and so reports cell mass.

In a further assay the test system is UACC-62. The assay can be described thus: Growth inhibition of human UACC62 cells assessed as cell growth at 10 uM after 48 hrs by sulforhodamine B assay. The conditions noted are these: UACC-62, 48 h, read-out: Activity. An outline of the steps: as §1
For another assay, the system named is SK-MEL-28. The assay can be described thus: Growth inhibition of human SK-MEL-28 cells assessed as cell growth at 10 uM after 48 hrs by sulforhodamine B assay. Conditions: SK-MEL-28, 48 h, read-out: Activity. An outline of the steps:
as §3

The test system of the next assay is SK-MEL-2. The assay can be described thus: Growth inhibition of human SK-MEL-2 cells assessed as cell growth at 10 uM after 48 hrs by sulforhodamine B assay. The conditions noted are these: SK-MEL-2, 48 h, read-out: Activity. An outline of the steps: as §3
The test system of a further assay is LOX IMVI. The assay can be described thus: Growth inhibition of human LOXIMVI cells assessed as cell growth at 10 uM after 48 hrs by sulforhodamine B assay. Conditions: read-out: Activity. An outline of the steps:
as §2

Another assay relates to U-251. The assay can be described thus: Growth inhibition of human U251 cells assessed as cell growth at 10 uM after 48 hrs by sulforhodamine B assay. The conditions noted are these: U-251, 48 h, read-out: Activity. An outline of the steps: as §1
Another assay deals with SF-539. The assay can be described thus: Growth inhibition of human SF539 cells assessed as cell growth at 10 uM after 48 hrs by sulforhodamine B assay. Conditions: SF-539, 48 h, read-out: Activity. An outline of the steps:
as §3

The next assay deals with HCT-15. The assay can be described thus: Growth inhibition of human HCT15 cells assessed as cell growth at 10 uM after 48 hrs by sulforhodamine B assay. Conditions: HCT-15, 48 h, read-out: Activity. The method, boiled down: as §2
In another assay the test system is CCRF-CEM. The assay can be described thus: Growth inhibition of human CCRF-CEM cells assessed as cell growth at 10 uM after 48 hrs by sulforhodamine B assay. The conditions noted are these: read-out: Activity. The method, boiled down:
as §2

The test system of another assay is A498. The assay can be described thus: Growth inhibition of human A498 cells assessed as cell growth at 10 uM after 48 hrs by sulforhodamine B assay. The conditions noted are these: A498, 48 h, read-out: Activity. An outline of the steps: as §2

Turning to `CC(C)=CCC/C(C)=C/CC/C(C)=C/CC[C@]1(C)CCc2c3c(c(C)c(C)c2O1)OCN(CCCCCCCCCCO)C3`, the growth at 10 µM with UO-31 came out at 71.7%; in the assay with CAKI-1, 78.9%; in the assay with 786-0 it was 99.2%; with OVCAR-4, 105%; with OVCAR-3, 94.8%; with IGROV-1, 102%. In addition, the growth at 10 µM with UACC-62 came to 103%; in the assay on SK-MEL-28, 98.2%; in the assay on SK-MEL-2, 82.3%; in the assay with LOX IMVI it was 93.6%; in the assay with U-251, 78.7%; in the assay on SF-539, 97.6%. In addition, the growth at 10 µM in the assay on HCT-15 came to 91.1%; in the assay with CCRF-CEM, 87.7%.

Turning to `COc1ccc(CCN2COc3c(C)c(C)c4c(c3C2)CC[C@@](C)(CC/C=C(\C)CC/C=C(\C)CCC=C(C)C)O4)cc1OC`, the growth at 10 µM was 76.2% in the assay with UO-31; 88.5% with CAKI-1; 108% in the assay on A498; 94.9% with 786-0; 98.4% in the assay with OVCAR-4; 105% with OVCAR-3. Moreover, the growth at 10 µM was 87.4% in the assay on IGROV-1; 96.5% with UACC-62; 93.6% with SK-MEL-28; 120% in the assay on SK-MEL-2; 98.6% in the assay with LOX IMVI; 88.4% with U-251. In addition, the values for the growth at 10 µM with SF-539, with HCT-15 and in the assay on CCRF-CEM were 103%, 102% and 78%, respectively.

Turning to `COc1ccc(CCNCc2c(O)c(C)c(C)c3c2CC[C@@](C)(CC/C=C(\C)CC/C=C(\C)CCC=C(C)C)O3)cc1OC`, the growth at 10 µM worked out at 69.5% in the assay on UO-31; 86.6% in the assay with CAKI-1; 107% with A498; 78.1% in the assay with 786-0; 84% in the assay with OVCAR-4; 101% in the assay with OVCAR-3. The growth at 10 µM is 71.5% in the assay on IGROV-1; 98.3% with UACC-62; 92.6% in the assay with SK-MEL-28; 113% in the assay on SK-MEL-2; 52.9% in the assay on LOX IMVI; 83.7% in the assay on U-251. In addition, the figures for the growth at 10 µM in the assay on SF-539, in the assay with HCT-15 and in the assay on CCRF-CEM were 97%, 104% and 75.3%, respectively.

In the case of `CC(C)=CCC/C(C)=C/CC/C(C)=C/CC[C@]1(C)CCc2cc(O)c(C)c(C)c2O1` [GAMMA-TOCOTRIENOL], the growth at 10 µM worked out at 64.1% in the assay with UO-31; 89.5% with CAKI-1; 114% with 786-0; 102% in the assay with OVCAR-4; 110% with OVCAR-3; 96.3% in the assay with IGROV-1. The growth at 10 µM stood at 108% in the assay with UACC-62; 97.3% in the assay on SK-MEL-28; 91.3% in the assay with SK-MEL-2; 90% with LOX IMVI; 102% with U-251; 101% in the assay on SF-539. The growth at 10 µM with HCT-15 was 102%; in the assay on CCRF-CEM it was 84%.

With `CC(C)=CCC/C(C)=C/CC/C(C)=C/CC[C@]1(C)CCc2c(CNCCc3ccc(O)cc3)c(O)c(C)c(C)c2O1`, the growth at 10 µM in the assay with UO-31 was determined as 70.8%; with CAKI-1 it was 86.1%; in the assay with A498, 104%; in the assay on 786-0 it was 78.2%; in the assay on OVCAR-4, 91%; with OVCAR-3, 97.1%. Also, the growth at 10 µM is 78.5% in the assay on IGROV-1; 106% with UACC-62; 93.4% with SK-MEL-28; 117% with SK-MEL-2; 63.9% with LOX IMVI; 93% in the assay on U-251. The growth at 10 µM with SF-539 worked out at 113%; with HCT-15 it was 106%; with CCRF-CEM, 75.2%.

With `CC(C)=CCC/C(C)=C/CC/C(C)=C/CC[C@]1(C)CCc2c3c(cc(C)c2O1)OCN(CCCCCCCCCCCCO)C3`, the growth at 10 µM worked out at 51.7% in the assay with UO-31; 78.3% in the assay with CAKI-1; 97% in the assay on 786-0; 77.5% in the assay with OVCAR-4; 89.5% in the assay with OVCAR-3; 72.5% with IGROV-1. Further, the growth at 10 µM in the assay with UACC-62 was found to be 67.2%; in the assay with SK-MEL-28, 75.3%; in the assay on SK-MEL-2 it was 15.3%; in the assay on LOX IMVI it was 67.1%; in the assay with U-251, 59.1%; with SF-539, 102%. Moreover, the growth at 10 µM was found to be 82.9% in the assay on HCT-15 and 13.6% with CCRF-CEM.

Turning to `CC(C)=CCC/C(C)=C/CC/C(C)=C/CC[C@]1(C)CCc2c3c(cc(C)c2O1)OCN(CCCCCCCCCCO)C3`, the growth at 10 µM in the assay on UO-31 turned out to be 61.9%; with CAKI-1, 77.9%; in the assay on 786-0 it was 85.3%; in the assay with OVCAR-4 it was 92.1%; in the assay on OVCAR-3, 94.3%; in the assay with IGROV-1, 80.1%. Besides, the growth at 10 µM with UACC-62 was determined as 109%; in the assay on SK-MEL-28, 99.9%; in the assay on SK-MEL-2, 86.4%; in the assay with LOX IMVI, 87.3%; with U-251 it was 74%; in the assay on SF-539, 98.3%. Also, the growth at 10 µM worked out at 96.9% in the assay on HCT-15 and 49.5% in the assay on CCRF-CEM.

For `CC(C)=CCC/C(C)=C/CC/C(C)=C/CC[C@]1(C)CCc2c3c(c(C)c(C)c2O1)OCN(CCCCCCCCCCCCO)C3`, the growth at 10 µM turned out to be 77.7% with UO-31; 96.2% in the assay with CAKI-1; 110% in the assay on 786-0; 107% with OVCAR-4; 109% in the assay with OVCAR-3; 102% in the assay with IGROV-1. Further, the growth at 10 µM with UACC-62 amounted to 89.5%; in the assay with SK-MEL-28, 110%; in the assay on SK-MEL-2, 76.8%; in the assay on LOX IMVI, 100%; with U-251, 90.3%; in the assay with SF-539 it was 111%. Besides, the growth at 10 µM in the assay on HCT-15 worked out at 100%; in the assay on CCRF-CEM it was 95.2%.

As to `CC(C)=CCC/C(C)=C/CC/C(C)=C/CC[C@]1(C)CCc2c3c(c(C)c(C)c2O1)OCN(CCc1ccc(O)cc1)C3`, the growth at 10 µM in the assay on UO-31 was 71.9%; in the assay with CAKI-1, 84.2%; with A498, 90.2%; in the assay on 786-0 it was 77.3%; in the assay on OVCAR-4, 81.4%; in the assay on OVCAR-3 it was 98.2%. Besides, the growth at 10 µM amounted to 67.7% in the assay with IGROV-1; 104% in the assay on UACC-62; 76.6% in the assay with SK-MEL-28; 121% with SK-MEL-2; 30.3% with LOX IMVI; 81.8% in the assay with U-251. In addition, the growth at 10 µM came out at 104% with SF-539, 102% in the assay on HCT-15 and 49.6% in the assay on CCRF-CEM.
